Where a name gives a salt, the structure may show the parent alone.
Assays:
Format in all cases: functional, tissue-based
[1] = target: T1, Histamine H1 receptor (Cavia porcellus, UniProt P31389); assay: Antagonist activity at histamine H1 receptor in guinea pig ileum assessed as inhibition of histamine-induced contractions at 1.0 mg/ml
Procedure, shortened: (§1)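 Isolated ileum from male guinea pigs (250–400 g), killed by a blow to the skull and cervical dislocation. Segments 2–3 cm long were tied to an aerating tube and an isotonic transducer. Cumulative histamine diphosphate was added every 2 min, from the threshold concentration up to the maximal response. Contraction height was expressed as % of the maximum with saline. EC50 and Emax were compared with saline (Student's t-test, n = 5 strips, mean ± SEM).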

[2] = target: Histamine H1 receptor (Cavia porcellus) (UniProt P31389); assay: Antagonist activity at histamine H1 receptor in guinea pig ileum assessed as inhibition of histamine-induced contractions at 0.5 mg/ml relative to control; procedure, shortened: as §1
Histamine H1 receptor (Cavia porcellus), sequence (P31389 whole entry): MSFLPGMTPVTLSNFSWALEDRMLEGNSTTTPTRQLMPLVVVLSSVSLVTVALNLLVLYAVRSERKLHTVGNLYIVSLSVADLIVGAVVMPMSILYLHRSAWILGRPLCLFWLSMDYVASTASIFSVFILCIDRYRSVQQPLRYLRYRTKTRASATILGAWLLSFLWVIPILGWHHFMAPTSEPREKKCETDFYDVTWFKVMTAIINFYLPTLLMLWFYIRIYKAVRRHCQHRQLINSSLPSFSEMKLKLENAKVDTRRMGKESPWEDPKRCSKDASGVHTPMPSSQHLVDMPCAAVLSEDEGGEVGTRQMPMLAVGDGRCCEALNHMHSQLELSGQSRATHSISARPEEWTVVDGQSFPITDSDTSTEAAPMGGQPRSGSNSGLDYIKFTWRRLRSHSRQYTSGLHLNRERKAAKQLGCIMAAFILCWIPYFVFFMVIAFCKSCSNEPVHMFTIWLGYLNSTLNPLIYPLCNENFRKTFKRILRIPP

[3] = target: T1, Histamine H1 receptor; assay: Antagonist activity at histamine H1 receptor in guinea pig ileum assessed as inhibition of histamine-induced contractions at 0.1 mg/ml; procedure, shortened: as §1
[4] = target: Histamine H1 receptor (Cavia porcellus) (UniProt P31389); assay: Antagonist activity at histamine H1 receptor in guinea pig ileum assessed as inhibition of histamine-induced contractions at 1.0 mg/ml relative to control; procedure, shortened: as §1
[5] = target: T1, Histamine H1 receptor; assay: Antagonist activity at histamine H1 receptor in guinea pig ileum assessed as inhibition of histamine-induced contractions at 0.5 mg/ml; procedure, shortened: as §1
[6] = target: Histamine H1 receptor (Cavia porcellus) (UniProt P31389); assay: Antagonist activity at histamine H1 receptor in guinea pig ileum assessed as inhibition of histamine-induced contractions at 0.1 mg/ml relative to control; procedure, shortened: as §1
[7] = target: T1, Histamine H1 receptor; assay: Antagonist activity at histamine H1 receptor in guinea pig ileum assessed as inhibition of histamine-induced contractions at 5 ug/ml; procedure, shortened: as §1
[8] = target: Histamine H1 receptor (Cavia porcellus) (UniProt P31389); assay: Antagonist activity at histamine H1 receptor in guinea pig ileum assessed as inhibition of histamine-induced contractions at 5 ug/ml relative to control; procedure, shortened: as §1

T1 sequence (P31389 whole entry): as above

SMILES | EC50 [1] [nM] | Emax [2] [%] | EC50 [3] [nM] | Emax [4] [%] | EC50 [5] [nM] | Emax [6] [%] | EC50 [7] [nM] | Emax [8] [%]
COc1ccccc1N1CCN(CC(O)COc2ccc3c(-c4ccccc4)cc(=O)oc3c2)CC1 (centres undefined) | 18.3 | 96 | 11.7 | 52 | 12.7 | 100 |  | 
CCCNCC(O)COc1ccc2c(-c3ccccc3)cc(=O)oc2c1 (centres undefined) | 24.1 | 100 | 15.8 | 53 | 17.8 | 100 |  | 
COc1ccccc1N1CCN(CC(O)COc2ccc3oc(=O)cc(C)c3c2)CC1 (centres undefined) | 20 | 96 | 13.7 | 58 | 14.6 | 100 |  | 
O=c1cc(-c2ccccc2)c2ccc(OCC(O)CN3CCNCC3)cc2o1 (centres undefined) | 22.6 | 100 | 15.2 | 53 | 16.6 | 100 |  | 
Cc1cc(=O)oc2ccc(OCC(O)CN3CCCCC3)cc12 (centres undefined) | 26.2 | 98 | 17.3 | 55 | 20.5 | 100 |  | 
Cc1cc(=O)oc2ccc(OCC(O)CN3CCN(C)CC3)cc12 (centres undefined) | 24.4 | 98 | 17.4 | 54 | 18.1 | 100 |  | 
Cc1cc(=O)oc2ccc(OCC(O)CN3CCN(c4ccccc4)CC3)cc12 (centres undefined) | 21.5 | 95 | 13.2 | 60 | 16 | 100 |  | 
O=c1cc(-c2ccccc2)c2ccc(OCC(O)CN3CCCCC3)cc2o1 (centres undefined) | 23.5 | 94 | 14.8 | 60 | 15.8 | 100 |  | 
CCN(CC)CC(O)COc1ccc2c(-c3ccccc3)cc(=O)oc2c1 (centres undefined) | 24.2 | 95 | 16.1 | 60 | 17.4 | 100 |  | 
CCN(CC)CC(O)COc1ccc2oc(=O)cc(C)c2c1 (centres undefined) | 27.8 | 96 | 17 | 58 | 19.6 | 100 |  | 
O=c1cc(-c2ccccc2)c2ccc(OCC(O)CN3CCOCC3)cc2o1 (centres undefined) | 21.8 | 95 | 14.4 | 58 | 16.3 | 100 |  | 
O=c1cc(-c2ccccc2)c2ccc(OCC(O)CN3CCN(c4ccccc4)CC3)cc2o1 (centres undefined) | 18.2 | 94 | 11.8 | 54 | 13.8 | 100 |  | 
CN(C)CCC(c1ccccc1)c1ccccn1 (centres undefined) [PHENIRAMINE MALEATE] |  |  |  |  |  |  | 19.1 | 78

— ChEMBL document CHEMBL1144223, “Design, synthesis, and docking studies of novel benzopyrone derivatives as H(1)-antihistaminic agents” (Bioorg Med Chem, 2008)
